Assay type in all cases: organism-based
Holding throughout (conditions): in vivo

Data set [1] concerns Yersinia pseudotuberculosis. The data set can be described thus: Growth inhibition of Yersinia pseudotuberculosis harboring pYV deletion mutant at 60 uM measured at 30 mins interval for 8 hrs. A digest of the protocol: (§1)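 Y. pseudotuberculosis strain lacking the T3SS-encoding virulence plasmid pYV (pYV−), grown in low-calcium media at 37 °C with test agent at 60 μM, kanamycin at 50 μg/mL, or DMSO. Growth followed by absorbance at 600 nm over 8 h.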

For data set [2], the system named is Yersinia pseudotuberculosis. The data set can be described thus: Toxicity against Yersinia pseudotuberculosis harboring pYV deletion mutant at 60 uM measured after 8 hrs by MTT assay. The procedure, abridged: (§2)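 pYV− Y. pseudotuberculosis cultured in low-calcium media at 37 °C with test agent at 60 μM, kanamycin at 50 μg/mL, or DMSO. MTT added after 8 h of incubation; formazan absorbance at 570 nm taken as bacterial metabolic activity.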

The subject of data set [3] is Yersinia pseudotuberculosis. The data set can be described thus: Growth inhibition of Yersinia pseudotuberculosis harboring pYV deletion mutant at 50 ug/ml measured at 30 mins interval for 8 hrs. A digest of the protocol: as §1
Data set [4] relates to Yersinia pseudotuberculosis. The data set can be described thus: Toxicity against Yersinia pseudotuberculosis harboring pYV deletion mutant at 50 ug/ml measured after 8 hrs by MTT assay. The procedure, abridged: as §2
(In general: Tetrazolium assays rely on reduction of a dye to a coloured formazan, in cell work by metabolically active cells.)

Consider `CCC(=O)N(C)CCc1cc(Br)c(OCCCNC(=O)Cc2ccc(O)cc2)c(Br)c1`, for which the “growth inhibition (GI)” value in data set [1] is on record as “Non-Toxic”. In data set [2], the Activity result is “Non-Toxic”.

For the molecule `CCC(=O)N(C)CCc1ccc(OCCCNC(=O)Cc2ccc(O)cc2)c(Br)c1`, in data set [1], the “growth inhibition (GI)” value is listed as “Non-Toxic”. Also, the Activity result in data set [2] is “Non-Toxic”.

As for `COc1c(Br)cc(CC(O)C(=O)NCCc2ccc(O)c(Br)c2)cc1Br` (stereo unspecified), in data set [1], the “growth inhibition (GI)” value is reported as “Non-Toxic”. Besides, in data set [2], the Activity entry is recorded as “Non-Toxic”.

Take `CCC(=O)N(C)CCc1ccc(OCCCN(C)C(=O)Cc2ccc(O)cc2)c(Br)c1`: the “growth inhibition (GI)” value in data set [1] is on record as “Non-Toxic”. In addition, the Activity entry in data set [2] was “Non-Toxic”.

Regarding `COc1c(Br)cc(CC(O)C(=O)NCCc2ccc(O)c(I)c2)cc1Br` (stereo unspecified), in data set [1], the “growth inhibition (GI)” value is on record as “Non-Toxic”. In addition, in data set [2], the Activity entry is listed as “Non-Toxic”.

Turning to `CCC(=O)N(C)CCc1cc(Br)c(OCCCNC(=O)Cc2ccc(O)cc2)c(I)c1`, the “growth inhibition (GI)” value in data set [1] is given as “Non-Toxic”. For the same molecule, in data set [2], the Activity entry is listed as “Non-Toxic”.

Consider `CCC(=O)N(C)CCc1ccc(OCCCNC(=O)Cc2ccc(O)cc2)c(I)c1`, for which the “growth inhibition (GI)” value in data set [1] is recorded as “Non-Toxic”. In addition, the Activity result in data set [2] was “Non-Toxic”.

For the molecule `NC[C@H]1O[C@H](O[C@H]2[C@H](O)[C@@H](O[C@H]3O[C@H](CO)[C@@H](O)[C@H](N)[C@H]3O)[C@H](N)C[C@@H]2N)[C@H](O)[C@@H](O)[C@@H]1O` [KANAMYCIN], the “growth inhibition (GI)” value in data set [3] is listed as “Non-Toxic”. The Activity result in data set [4] is reported as “Non-Toxic”.

Values taken from ChEMBL document CHEMBL4138185, “Investigation of the Physical and Bioactive Properties of Bromo- and Iodo-Containing Sponge-Derived Compounds Possessing an Oxyphenylethanamine Core” (J Nat Prod, 2017).
